In ChEMBL document CHEMBL5344432, “Identification of a Dual Autophagy and REV-ERB Inhibitor with in Vivo Anticancer Efficacy” (J Med Chem, 2024):
Values after ≈ are worked out from the molar mass of the structure shown.

Assays:
BT-474 = assay: Cytotoxicity against human BT-474 cells; type: functional
Method in brief: (§1)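 BT-474 breast cancer cells and nontumorigenic HMECs treated 48 h with concentrations up to 30 μM. CC50 derived from concentration–response viability plots. Values >30 μM assigned when viability fell by less than 50% of vehicle at 30 μM. Mean ± SEM, n ≥ 3.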

[1] = (§2) Cytotoxicity against HMECs; type: toxicity, cell-based, HMEC; settings: human, HMEC cells; method in brief: as §1
[2] = Aqueous kinetic solubility of the compound in PBS at pH 7.4 at 250 uM incubated for 24 hrs by UPLC/MS analysis; type: physicochemical; settings: read-out: Kinetic_solubility
Method in brief: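 Kinetic solubility measured in phosphate-buffered saline, pH 7.4. Mean of at least two independent experiments, each run in two technical replicates.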

[3] = Metabolic stability in mouse liver microsomes assessed as half life preincubated for 15 mins followed by NADPH addition and measured after 1 to 2 hrs by LC-MS/MS analysis; type: ADME, Microsome; settings: time 75-135 min; for t1/2: microsomes; for half-life: liver microsomes
Method in brief: (§3)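 Microsomal stability assessed in mouse, human, rat or dog liver microsomes with NADPH cofactor. Half-life and percent parent remaining at 60 and 120 min reported. Mean of at least two independent experiments, each in two technical replicates.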

[4] = Metabolic stability in mouse liver microsomes assessed as parent compound remaining preincubated for 15 mins followed by NADPH addition and measured after 1 hr by LC-MS/MS analysis; type: ADME, Microsome; settings: time 75 min, read-out: Stability; method in brief: as §3
[5] = Metabolic stability in mouse liver microsomes assessed as parent compound remaining preincubated for 15 mins followed by NADPH addition and measured after 2 hrs by LC-MS/MS analysis; type: ADME, Microsome; settings: time 135 min, read-out: Stability; method in brief: as §3
[6] = Metabolic stability in human liver microsomes assessed as half life preincubated for 15 mins followed by NADPH addition and measured after 1 to 2 hrs by LC-MS/MS analysis; type: ADME, Microsome; settings: time 75-135 min; for half-life: liver microsomes; method in brief: as §3
[7] = Metabolic stability in human liver microsomes assessed as parent compound remaining preincubated for 15 mins followed by NADPH addition and measured after 1 hr by LC-MS/MS analysis; type: ADME, Microsome; settings: time 75 min, read-out: Stability; method in brief: as §3
[8] = Metabolic stability in human liver microsomes assessed as parent compound remaining preincubated for 15 mins followed by NADPH addition and measured after 2 hrs by LC-MS/MS analysis; type: ADME, Microsome; settings: time 135 min, read-out: Stability; method in brief: as §3
[9] = Metabolic stability in mouse liver microsomes assessed as half life preincubated for 15 mins followed by UDPGA addition and measured after 2 hrs by LC-MS/MS analysis; type: ADME, Microsome; settings: time 135 min
Method in brief: (§4)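 Mouse and human liver microsomes incubated with UDPGA cofactor. Half-life and percent parent remaining at 120 min reported. Mean of at least two independent experiments, each in two technical replicates.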

[10] = Metabolic stability in human liver microsomes assessed as parent compound remaining preincubated for 15 mins followed by UDPGA addition and measured after 2 hrs by LC-MS/MS analysis; type: ADME, Microsome; settings: time 135 min, read-out: Stability; method in brief: as §4
[11] = Metabolic stability in mouse liver microsomes assessed as half-life preincubated for 15 mins followed by UDPGA addition and measured after 2 hrs by LC-MS/MS analysis
HMEC = assay: as §2; type: toxicity, cell-based; settings: human, hmec; method in brief: as §1
[12] = Metabolic stability in human liver microsomes assessed as percent compound remaining preincubated for 15 mins followed by UDPGA addition and measured after 2 hrs by LC-MS/MS analysis

COc1cc(C2(NCc3cccc(CC4CCN(C)CC4)c3)CCCC2)ccc1F
CC50 (BT-474): 3.65 µM
CC50 [1]: > 30 µM
solubility kinetic at 24 h, 250 µM [2]: 219 µM (≈ 89.9 µg/mL)
t1/2 [3]: 1.52 h
remaining at 1 h [4]: 62%
remaining at 2 h [5]: 40%
half-life [6]: > 2 h
remaining at 1 h [7]: 80%
remaining at 2 h [8]: 55%
half-life [9]: > 2 h
remaining at 2 h [10]: > 95%
t1/2 at 2 h [11]: > 2 h

CN1CCC(Cc2cc(CNC3(c4ccc(F)cc4)CCCC3)c(F)cc2F)CC1
CC50 (BT-474): 3.11 µM
CC50 (HMEC): 20.4 µM
solubility kinetic at 24 h, 250 µM [2]: 228 µM (≈ 95 µg/mL)
t1/2 [3]: 1.33 h
remaining at 1 h [4]: 58%
remaining at 2 h [5]: 34%
half-life [6]: > 2 h
remaining at 1 h [7]: 76%
remaining at 2 h [8]: 52%
half-life [9]: > 2 h
remaining at 2 h [10]: 95%
t1/2 at 2 h [11]: > 2 h
percent compound remaining at 2 h [12]: 95%

CN1CCC(Cc2cc(CNC3(c4ccc(F)cc4)CCCC3)ccc2Cl)CC1
CC50 (BT-474): 2.34 µM
CC50 (HMEC): 15.4 µM
solubility kinetic at 24 h, 250 µM [2]: 216 µM (≈ 89.6 µg/mL)
t1/2 [3]: 0.933 h
remaining at 1 h [4]: 51%
remaining at 2 h [5]: 29%

Fc1ccc(C2(NCc3cccc(CC4CCNCC4)c3)CCCC2)cc1
CC50 (BT-474): 2.74 µM
CC50 [1]: > 30 µM
solubility kinetic at 24 h, 250 µM [2]: 248 µM (≈ 90.9 µg/mL)
half-life [3]: > 2 h
remaining at 1 h [4]: 85%
remaining at 2 h [5]: 71%
half-life [6]: > 2 h
remaining at 1 h [7]: 80%
remaining at 2 h [8]: 62%
half-life [9]: > 2 h
remaining at 2 h [10]: 95%
t1/2 at 2 h [11]: > 2 h
percent compound remaining at 2 h [12]: 95%

COc1cc(F)ccc1C1(NCc2cccc(CC3CCN(C)CC3)c2)CCCC1
CC50 (BT-474): 6.99 µM
CC50 [1]: > 30 µM
solubility kinetic at 24 h, 250 µM [2]: 247 µM (≈ 101 µg/mL)
t1/2 [3]: 1.63 h
remaining at 1 h [4]: 64%
remaining at 2 h [5]: 42%
t1/2 ([6]; microsomes): 1.53 h
remaining at 1 h [7]: 70%
remaining at 2 h [8]: 50%
half-life [9]: > 2 h
remaining at 2 h [10]: > 95%
t1/2 at 2 h [11]: > 2 h

CN1CCC(Cc2cc(CNC3(c4ccc(F)cc4)CCCC3)ccc2F)CC1
CC50 (BT-474): 5.89 µM
CC50 [1]: > 30 µM
solubility kinetic at 24 h, 250 µM [2]: > 250 µM
t1/2 [3]: 1.52 h
remaining at 1 h [4]: 60%
remaining at 2 h [5]: 39%
half-life [6]: > 2 h
remaining at 1 h [7]: 84%
remaining at 2 h [8]: 71%
half-life [9]: > 2 h
remaining at 2 h [10]: 95%
t1/2 at 2 h [11]: > 2 h
percent compound remaining at 2 h [12]: 95%

CN1CCC(Cc2ccc(O)c(CNC3(c4ccc(F)cc4)CCCC3)c2)CC1
CC50 (BT-474): 7.03 µM
CC50 [1]: > 30 µM
solubility kinetic at 24 h, 250 µM [2]: 246 µM (≈ 97.6 µg/mL)
t1/2 [3]: 1.37 h
half-life [6]: > 2 h
remaining at 1 h [7]: 74%
remaining at 2 h [8]: 54%
half-life [9]: > 2 h
remaining at 2 h [10]: 95%
t1/2 at 2 h [11]: > 2 h
percent compound remaining at 2 h [12]: 95%

CN1CCC(Cc2cccc(CNC3(c4ccc(F)c(Cl)c4)CCCC3)c2)CC1
CC50 (BT-474): 3.61 µM
CC50 (HMEC): 21.9 µM
solubility kinetic at 24 h, 250 µM [2]: 249 µM (≈ 103 µg/mL)
half-life [3]: > 1 h
remaining at 1 h [4]: 53%

CN1CCC(Cc2cccc(CNC3(c4ccc(F)c(F)c4)CCCC3)c2)CC1
CC50 (BT-474): 5.1 µM
CC50 [1]: > 30 µM
solubility kinetic at 24 h, 250 µM [2]: 245 µM (≈ 97.6 µg/mL)
t1/2 [3]: 1.17 h
remaining at 1 h [4]: 56%
remaining at 2 h [5]: 31%
half-life [6]: > 2 h
remaining at 1 h [7]: 75%
remaining at 2 h [8]: 53%
half-life [9]: > 2 h
remaining at 2 h [10]: > 95%
t1/2 at 2 h [11]: > 2 h

CN1CCC(Cc2cccc(CNC3(c4ccc(F)cc4F)CCCC3)c2)CC1
CC50 (BT-474): 7.83 µM
CC50 [1]: > 30 µM
solubility kinetic at 24 h, 250 µM [2]: 209 µM (≈ 83.3 µg/mL)
half-life [3]: < 0.5 h
remaining at 1 h [4]: 19%
remaining at 2 h [5]: 5%

CN1CCC(Cc2cccc(CNC3(c4ccc(F)c(O)c4)CCCC3)c2)CC1
CC50 (BT-474): 11.7 µM
CC50 [1]: > 30 µM
solubility kinetic at 24 h, 250 µM [2]: > 250 µM
half-life [3]: > 2 h
remaining at 1 h [4]: 80%
remaining at 2 h [5]: 63%
half-life [6]: > 2 h
remaining at 1 h [7]: 84%
remaining at 2 h [8]: 71%
half-life [9]: > 2 h
remaining at 2 h [10]: > 95%
t1/2 at 2 h [11]: > 2 h
percent compound remaining at 2 h [12]: 95%
